Laboratory results reported in the M2OR odorant receptor database.

Experiments:
Details in all cases: stereoisomer not certain
OR10H4 (Homo sapiens) = target: T1, OR10H4 (Homo sapiens) (UniProt Q8NGA5)
T1 sequence (whole entry): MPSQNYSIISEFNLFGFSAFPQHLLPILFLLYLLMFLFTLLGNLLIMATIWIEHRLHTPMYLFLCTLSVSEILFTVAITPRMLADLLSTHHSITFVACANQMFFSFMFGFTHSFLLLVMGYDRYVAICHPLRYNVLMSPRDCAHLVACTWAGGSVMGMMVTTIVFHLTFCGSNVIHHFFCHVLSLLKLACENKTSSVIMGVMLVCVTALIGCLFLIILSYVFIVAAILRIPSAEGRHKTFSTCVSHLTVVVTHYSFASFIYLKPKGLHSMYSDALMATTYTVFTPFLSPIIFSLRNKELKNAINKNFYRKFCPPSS
Method in brief: (§1)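 Transient luciferase assays in mammalian cell lines were common, though methods varied by source. The values come from published papers and their supplementary material, with extra details from the original authors when needed. Responsive refers to a measured signal the original authors judged statistically different from baseline, and non-responsive (inactive) to the remainder.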

OR10H5 (Homo sapiens) = target: T2, OR10H5 (Homo sapiens) (UniProt Q8NGA6)
T2 sequence (whole entry): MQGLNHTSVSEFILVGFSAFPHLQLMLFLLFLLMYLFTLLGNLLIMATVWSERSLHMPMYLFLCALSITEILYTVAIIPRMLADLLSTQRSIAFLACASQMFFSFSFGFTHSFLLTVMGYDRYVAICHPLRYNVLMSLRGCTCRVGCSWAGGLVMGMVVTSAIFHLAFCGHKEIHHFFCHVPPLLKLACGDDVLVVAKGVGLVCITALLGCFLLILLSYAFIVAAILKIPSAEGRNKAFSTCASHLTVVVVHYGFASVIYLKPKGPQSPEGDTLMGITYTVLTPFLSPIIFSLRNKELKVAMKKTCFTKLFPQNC
Method in brief: as §1

OR10J1 (Homo sapiens) = target: T3, OR10J1 (Homo sapiens) (UniProt P30954)
T3 sequence (whole entry): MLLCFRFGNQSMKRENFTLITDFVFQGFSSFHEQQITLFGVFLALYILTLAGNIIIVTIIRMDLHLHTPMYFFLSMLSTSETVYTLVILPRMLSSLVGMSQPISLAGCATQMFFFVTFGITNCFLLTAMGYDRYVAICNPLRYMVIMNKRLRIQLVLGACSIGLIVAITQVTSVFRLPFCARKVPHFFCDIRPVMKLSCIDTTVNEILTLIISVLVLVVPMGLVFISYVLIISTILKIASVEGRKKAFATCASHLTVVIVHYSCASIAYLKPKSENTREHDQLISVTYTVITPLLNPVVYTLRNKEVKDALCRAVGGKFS
Method in brief: as §1

OR10J3 (Homo sapiens) = target: T4, OR10J3 (Homo sapiens) (UniProt Q5JRS4)
T4 sequence (whole entry): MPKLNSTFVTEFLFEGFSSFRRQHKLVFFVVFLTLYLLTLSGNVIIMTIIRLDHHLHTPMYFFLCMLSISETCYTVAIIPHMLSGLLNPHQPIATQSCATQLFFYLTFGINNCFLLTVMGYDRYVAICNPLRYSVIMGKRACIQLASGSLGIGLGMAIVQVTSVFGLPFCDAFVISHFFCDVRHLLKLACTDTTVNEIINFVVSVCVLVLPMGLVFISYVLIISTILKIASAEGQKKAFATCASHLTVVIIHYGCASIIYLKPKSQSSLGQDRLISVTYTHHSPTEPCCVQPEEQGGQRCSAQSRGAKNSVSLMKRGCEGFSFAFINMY
Method in brief: as §1

OR10J5 (Homo sapiens) = target: T5, OR10J5 (Homo sapiens) (UniProt Q8NHC4)
T5 sequence (whole entry): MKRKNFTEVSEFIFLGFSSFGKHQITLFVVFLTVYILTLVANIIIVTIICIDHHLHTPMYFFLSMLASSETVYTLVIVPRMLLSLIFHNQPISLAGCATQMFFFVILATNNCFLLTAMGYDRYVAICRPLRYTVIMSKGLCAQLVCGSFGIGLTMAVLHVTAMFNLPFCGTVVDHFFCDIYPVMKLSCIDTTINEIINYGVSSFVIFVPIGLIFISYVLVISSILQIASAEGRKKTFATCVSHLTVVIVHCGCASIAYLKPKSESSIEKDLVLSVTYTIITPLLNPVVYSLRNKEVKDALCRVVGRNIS
Method in brief: as §1

OR10K1 (Homo sapiens) = target: T6, OR10K1 (Homo sapiens) (UniProt Q8NGX5)
T6 sequence (whole entry): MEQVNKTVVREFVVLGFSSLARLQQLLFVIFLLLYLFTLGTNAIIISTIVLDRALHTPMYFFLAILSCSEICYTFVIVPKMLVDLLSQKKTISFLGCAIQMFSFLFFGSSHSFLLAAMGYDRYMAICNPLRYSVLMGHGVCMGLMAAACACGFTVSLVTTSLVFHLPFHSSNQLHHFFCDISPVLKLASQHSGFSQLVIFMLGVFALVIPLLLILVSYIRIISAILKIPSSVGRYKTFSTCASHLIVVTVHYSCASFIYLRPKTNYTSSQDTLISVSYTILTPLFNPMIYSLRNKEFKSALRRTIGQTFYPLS
Method in brief: as §1

OR10K2 (Homo sapiens) = target: T7, OR10K2 (Homo sapiens) (UniProt Q6IF99)
T7 sequence (whole entry): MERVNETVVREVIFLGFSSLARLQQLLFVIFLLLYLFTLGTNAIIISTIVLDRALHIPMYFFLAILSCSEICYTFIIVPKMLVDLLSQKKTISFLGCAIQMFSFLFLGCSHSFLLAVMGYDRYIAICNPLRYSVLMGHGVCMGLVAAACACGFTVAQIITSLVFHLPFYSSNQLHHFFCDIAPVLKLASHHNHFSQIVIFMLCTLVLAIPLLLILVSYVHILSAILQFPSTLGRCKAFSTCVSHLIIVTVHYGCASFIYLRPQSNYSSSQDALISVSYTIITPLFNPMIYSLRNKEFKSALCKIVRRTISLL
Method in brief: as §1

OR10P1 (Homo sapiens) = target: T8, OR10P1 (Homo sapiens) (UniProt Q8NGE3)
T8 sequence (whole entry): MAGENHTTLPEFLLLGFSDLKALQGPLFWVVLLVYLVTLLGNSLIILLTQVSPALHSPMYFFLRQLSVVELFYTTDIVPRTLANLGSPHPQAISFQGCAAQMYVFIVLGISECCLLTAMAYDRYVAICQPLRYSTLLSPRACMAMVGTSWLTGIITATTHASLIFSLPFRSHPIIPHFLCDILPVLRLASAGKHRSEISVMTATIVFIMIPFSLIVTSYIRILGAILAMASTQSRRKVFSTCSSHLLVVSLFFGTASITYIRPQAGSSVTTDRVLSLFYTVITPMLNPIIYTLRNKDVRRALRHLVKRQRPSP
Method in brief: as §1

OR10Q1 (Homo sapiens) = target: T9, OR10Q1 (Homo sapiens) (UniProt Q8NGQ4)
T9 sequence (whole entry): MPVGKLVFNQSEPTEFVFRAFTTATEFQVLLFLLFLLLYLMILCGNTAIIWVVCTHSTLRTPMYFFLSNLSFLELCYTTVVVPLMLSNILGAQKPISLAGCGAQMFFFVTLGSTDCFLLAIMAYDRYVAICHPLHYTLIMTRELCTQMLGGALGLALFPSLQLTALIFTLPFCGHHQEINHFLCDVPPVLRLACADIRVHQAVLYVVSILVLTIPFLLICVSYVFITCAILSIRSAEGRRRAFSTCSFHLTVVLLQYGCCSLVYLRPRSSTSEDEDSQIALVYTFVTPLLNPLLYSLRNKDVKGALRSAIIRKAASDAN
Method in brief: as §1

Measured: odorant receptor agonist call

CCCCCC(S)C(C)CO (centres undefined)
inactive: OR10H4 (Homo sapiens) | OR10H5 (Homo sapiens) | OR10J1 (Homo sapiens) | OR10J3 (Homo sapiens) | OR10J5 (Homo sapiens) | OR10K1 (Homo sapiens) | OR10K2 (Homo sapiens) | OR10P1 (Homo sapiens) | OR10Q1 (Homo sapiens)
